KCNK9 block: blocks the human KCNK9 two-pore domain potassium channel; Q9NPC2; HEK293 KCNK9, FluxOR thallium flux fluorescence; active compounds read low; B-score at 10 µM; 1.2% of 310,000 active; AID 488922;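 active = ratio B-score over 3 SD below the library mean, with starting fluorescence within 5 SD of its mean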;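 note: negative B-score means less thallium flux so channel inhibition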
KCNQ1 block: inhibitors of human KCNQ1 potassium channel; CHO-K1 KCNQ1, FluxOR thallium flux fluorescence; active compounds read high; 1.3% of 310,000 active; AID 2642; B-score at 10 µM; P51787;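 active = compounds whose thallium flux B-score, printed positive for inhibition, exceeds three library SD while starting fluorescence stays within three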;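 note: channel opened by potassium depolarization with thallium stimulus after 20 min compound exposure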
hERG rescue: hERG (human) protection from proarrhythmic block | activation (rescue from dofetilide block), less the hit threshold, % at 10 µM | AID 1511 | CHO-hERG, FluxOR thallium flux, dofetilide IC70 present | 0.51% of 310,000 active | Q12809;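 active = activation above the mean of controls blocked by dofetilide plus 5 SD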;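 note: thallium influx through hERG after potassium depolarization seen as dye fluorescence rise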
KCNK3 inh: human KCNK3 channel inhibition, primary screen | O14649 | CHO-KCNK3 thallium flux, FluxOR fluorescence; active compounds read low | B-score at 10 µM | 0.84% of 340,000 active;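 active = B-score under library mean minus 4 SD, starting fluorescence ratio at most library mean plus 5 SD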;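 note: more negative B-score means stronger inhibition of thallium flux through KCNK3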
KCNQ1 pot: human KCNQ1 channel potentiation or activation. P51787. CHO-K1 KCNQ1, thallium flux FluxOR fluorescence; active compounds read high. B-score at 10 µM. 0.35% of 310,000 active. AID 2648;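 active = fluorescence ratio B-score, a plate-corrected score, at least three library SD, with initial intensity B-score within 5 SD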
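Medium – assay buffer, equal DMSO in all wells · Material – CHO-K1 cell line with stable KCNQ1 potassium channel expression · Signal – kinetic FluxOR thallium fluorescence, 10-s 1-Hz baseline, 110-s post-stimulus read · Compound – single concentration per compound, DMSO matched to controls · Schedule – 37 °C overnight plating, 90-min dark dye load, 20-min compound pretreatment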
Kir21 block: Kir2.1 (mouse) channel inhibition; P35561; HEK293-Kir2.1, FluxOR thallium flux fluorescence; active compounds read low; B-score at 10 µM; 0.85% of 310,000 active; AID 1672;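 active = fluorescence ratio B-score at or below minus 3 SD of library scores, with starting-brightness B-score within 2 SD, cut at about -4.2 in these data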;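 note: channel flux triggered by added potassium and thallium sulfate stimulus; B-score of peak minus minimum fluorescence over baseline after thallium stimulus; more negative B-score means stronger Kir2.1 block with less thallium influx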
Target sequence (P35561 whole entry, looked up): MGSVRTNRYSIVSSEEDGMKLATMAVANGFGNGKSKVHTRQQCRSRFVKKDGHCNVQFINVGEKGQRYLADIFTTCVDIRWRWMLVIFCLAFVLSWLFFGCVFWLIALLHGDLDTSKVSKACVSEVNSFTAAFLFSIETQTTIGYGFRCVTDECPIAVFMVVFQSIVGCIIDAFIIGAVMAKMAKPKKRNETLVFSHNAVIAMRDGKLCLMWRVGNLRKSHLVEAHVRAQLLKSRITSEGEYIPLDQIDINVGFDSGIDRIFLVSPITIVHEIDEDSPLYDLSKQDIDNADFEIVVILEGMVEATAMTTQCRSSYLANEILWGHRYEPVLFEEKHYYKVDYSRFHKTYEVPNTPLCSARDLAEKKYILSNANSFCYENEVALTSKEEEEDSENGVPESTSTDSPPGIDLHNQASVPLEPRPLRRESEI
A number is an active result; n = inactive; x = no result given. Hits are enriched below; roughly 3.7% of the tested compounds scored in any of these assays.

SMILES	KCNK9 block	KCNQ1 block	hERG rescue	KCNK3 inh	KCNQ1 pot	Kir21 block
COc1cc(CNCCc2ccccc2F)ccc1OCc1ccc(Cl)nc1	n	n	n	n	n	n
Cc1ccc(C(=O)COc2ccc3ccc(=O)oc3c2)cc1	n	n	n	n	n	n
CC1CCCC(n2c(=S)[nH]c3ccccc3c2=O)C1C (centres undefined)	n	n	n	n	41	n
CCOC(=O)c1ccc(N2C(=O)c3n[nH]c(C)c3C2c2ccc(O)cc2)cc1 (centres undefined)	-7.1	n	n	n	n	n
COc1ccccc1N1CCN(C(=O)CCCN2C(=O)c3cccc4cccc(c34)C2=O)CC1	n	6	n	n	n	n
Cc1ccc(-c2nc(CN(CC3CCC3)CC3CCCO3)c(C)o2)s1 (centres undefined)	-7.1	n	n	n	n	n
O=C(COC(=O)CCC(=O)c1ccc(F)cc1)NCc1ccccc1Cl	x	x	x	n	x	x
O=C(Cc1ccccc1)NCC(=O)OC(c1ccccc1)c1ccccc1	n	n	n	n	n	-5.44
CCOC(=O)c1cc(-c2ccccc2)sc1NC(=O)C(C)N1C(=O)c2ccccc2C1=O (centres undefined)	-8	n	n	n	n	n
O=C([O-])c1cc(-c2ccccc2)cc(-c2ccccc2)[n+]1CCc1ccc(Cl)cc1	x	x	x	n	x	x
FC(F)Sc1ccc(NC(=S)NC(c2ccccc2)c2ccccc2)cc1	n	11	n	n	n	n
Cc1ccc(F)c(Oc2cc(NN3CCCCC3)c([N+](=O)[O-])cc2[N+](=O)[O-])c1	-7.33	n	n	n	n	n
COc1ccccc1NC(=O)CSc1nc2ccccc2cc1Cc1ccccc1	-7.9	n	n	n	n	n
CCC1C(c2ccccc2)N(C)C(c2ccccc2)CC1(O)c1ccccc1 (centres undefined)	n	12	n	n	n	n
Cc1c(C(=O)N2CCc3ccccc32)oc2ccccc12	n	n	n	n	n	n
COCc1cccc(C(=O)NC(c2ccccc2)c2ccccc2)c1	n	n	n	n	n	n
S=c1nc(-c2ccccc2)n(CCCN2CCOCC2)c2c1CCCC2	n	n	6.8	n	n	n
CCN(Cc1ccccc1)C(=O)c1ccc(Cl)cc1[N+](=O)[O-]	n	n	n	n	n	n
Cn1c(SCC(=O)Nc2ccccc2)nnc1-c1ccc2nonc2c1	n	n	n	n	n	n
Fc1ccc(NC(=S)Nc2nccs2)cc1	n	n	10.1	n	n	n
Cc1cc(/C=C2\C(=N)N3N=C(C(C)C)SC3=NC2=O)c(C)n1Cc1ccccc1	n	n	n	n	20	n
CC(NC(=O)COC(=O)c1cc(NS(=O)(=O)c2ccc(Cl)c([N+](=O)[O-])c2)ccc1O)C1CC2CCC1C2 (centres undefined)	n	11	n	n	n	n
Cc1ccc(C)c(OCCC(=O)OCC(=O)NCc2ccccc2)c1	n	n	n	n	n	n
CC1(c2ccccc2)NC(=O)N(N)C1=O (centres undefined)	n	n	n	n	n	n
O=C1C2C3CCC(C3NCc3ccccc3)C2C(=O)N1Cc1ccccc1 (centres undefined)	n	6	n	n	n	n
CCN(C(=O)COc1cc(OC)ccc1C(C)=O)C1CCS(=O)(=O)C1 (centres undefined)	x	x	x	n	x	x
CCCCCCNc1nc(NCc2ccco2)nc(OCC)n1	-6.9	n	n	n	n	n
CC1COC(C)(CC(=O)NN2C(=O)c3ccccc3C2=O)O1 (centres undefined)	n	n	n	n	n	n
COc1cccc(-c2c(C(=O)N/N=C(\C)c3cccs3)nnn2-c2nonc2N)c1	n	n	n	n	n	n
CCOc1ccccc1OCC(=O)OC(C)C(=O)Nc1ncc(Cl)cc1Cl (centres undefined)	x	x	x	n	x	x

Source: PubChem
